For eight molecules, IC50 results are on record in BindingDB's records for doi:10.1016/j.ejmech.2016.05.060 (Xi'An Jiaotong University, 2016).

The target in assay [1] is T1, Tyrosine-protein phosphatase non-receptor type 1 (Homo sapiens, UniProt P18031).
T1 sequence (P18031 whole entry): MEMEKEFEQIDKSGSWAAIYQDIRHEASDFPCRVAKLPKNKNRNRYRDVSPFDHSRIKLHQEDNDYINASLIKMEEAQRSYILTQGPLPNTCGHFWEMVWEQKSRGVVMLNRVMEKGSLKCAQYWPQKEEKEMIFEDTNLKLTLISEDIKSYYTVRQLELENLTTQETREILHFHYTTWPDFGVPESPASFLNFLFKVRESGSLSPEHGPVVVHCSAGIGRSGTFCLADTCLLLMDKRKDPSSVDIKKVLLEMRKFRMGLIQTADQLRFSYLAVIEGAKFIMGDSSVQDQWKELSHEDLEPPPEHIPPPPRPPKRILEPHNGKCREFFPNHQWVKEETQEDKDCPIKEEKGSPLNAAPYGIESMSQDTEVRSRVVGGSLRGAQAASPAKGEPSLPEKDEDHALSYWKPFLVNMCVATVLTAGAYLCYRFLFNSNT
Nature of the assay: Inhibition of human recombinant GST-tagged PTP1B catalytic domain expressed in Escherichia coli BL21-Conden plus (DE3) using pNPP as substrate.

For assay [2], the target named is T2, M-phase inducer phosphatase 2 (Homo sapiens, UniProt P30305).
T2 sequence (P30305 whole entry): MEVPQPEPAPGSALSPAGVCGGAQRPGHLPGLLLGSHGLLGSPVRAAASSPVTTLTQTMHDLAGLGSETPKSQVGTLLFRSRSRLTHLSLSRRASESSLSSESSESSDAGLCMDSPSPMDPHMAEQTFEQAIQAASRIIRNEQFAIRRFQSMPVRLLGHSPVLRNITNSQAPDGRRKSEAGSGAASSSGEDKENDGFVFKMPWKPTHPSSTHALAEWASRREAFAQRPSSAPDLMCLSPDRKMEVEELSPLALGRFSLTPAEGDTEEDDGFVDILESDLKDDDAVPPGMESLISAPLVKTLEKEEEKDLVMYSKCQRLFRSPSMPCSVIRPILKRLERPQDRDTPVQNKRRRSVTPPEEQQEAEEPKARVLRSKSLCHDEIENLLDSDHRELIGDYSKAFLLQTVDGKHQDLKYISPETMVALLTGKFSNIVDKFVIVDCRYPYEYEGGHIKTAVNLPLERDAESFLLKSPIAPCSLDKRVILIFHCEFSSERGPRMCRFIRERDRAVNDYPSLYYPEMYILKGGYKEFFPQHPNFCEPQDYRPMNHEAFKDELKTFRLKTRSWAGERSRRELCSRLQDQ
Nature of the assay: Inhibition of human recombinant GST-tagged CDC25B assessed as reduction in dephosphorylation of florigenic phosphatase substrate preincubated for 1 hr followed by substrate addition measured after 1 hr by fluorescence assay. A digest of the protocol:
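Purified GST-CDC25B fusion protein was preincubated with compound for 1 h, then fluorescein diphosphate ([…]) was added. Fluorescence was read within the linear range of the reaction after 1 h at room temperature. Na₃VO₄ served as positive control and DMSO as negative control.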

As to `CCOC(=O)c1c(C)[nH]c(/C=C2\S/C(=N\c3ccc(F)cc3)N(c3ccc(F)cc3)C2=O)c1C`, the values for the IC50 in assay [1] and in assay [2] were 6.09 µM and 2.87 µM, respectively.

For the molecule `CCOC(=O)c1c(C)[nH]c(/C=C2\S/C(=N/O)N(C(C)C)C2=O)c1C`, the half-maximal inhibitory concentration (IC50) (in general, the midpoint of a concentration-inhibition curve) in assay [2] came out at 5.83 µM.

For `CC(C)N1C(=O)/C(=C/c2ccc(OCCN(C)c3ccccn3)cc2)S/C1=N\O`, in assay [2], the IC50 stood at 2.47 µM.

For the molecule `[O]=[V]([OH])([OH])[OH]`, the 50% inhibitory concentration (IC50) in assay [2] was determined as 0.91 µM.

`CCOC(=O)c1c(C)[nH]c(/C=C2\S/C(=N\c3cccc(F)c3)N(c3cccc(F)c3)C2=O)c1C`: the IC50 in assay [1] is 6.83 µM; in assay [2] it was 3.39 µM.

As to `CCOC(=O)c1c(C)[nH]c(/C=C2\S/C(=N\c3ccccc3)N(c3ccccc3)C2=O)c1C`, the concentration for half-maximal inhibition (IC50) in assay [1] was determined as 8.66 µM.

For `CCOC(=O)c1c(C)[nH]c(/C=C2\S/C(=N\c3ccc(OC)cc3)N(c3ccc(OC)cc3)C2=O)c1C`, in assay [2], the half-inhibitory concentration (IC50) is 2.74 µM.

`CCOC(=O)c1c(C)[nH]c(/C=C2\S/C(=N\c3ccccc3F)N(c3ccccc3F)C2=O)c1C`: the half-maximal inhibitory concentration (IC50) in assay [2] came out at 3.66 µM.
